pIC50: −log10 of the molar value.
What was measured:
[1] = system: carrageenan-induced rat paw edema; assay: Carrageenan-induced rat paw edema model; assay type: in vivo; conditions: 10 mg kg−1 po, n = 4; for Edema inhibition %, 1 h / Edema thickness ± SEM, 1 h: 1 h after carrageenan injection; for Edema inhibition %, 3 h / Edema thickness ± SEM, 3 h: 3 h after carrageenan injection; for Edema inhibition %, 6 h / Edema thickness ± SEM, 6 h: 6 h after carrageenan injection
In short: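 Rats were dosed orally with test compound (10 mg kg−1) in 5% aqueous DMSO (v/v). […] Thirty minutes after dosing, 0.02 ml of 1% carrageenan was injected sub-plantar. Paw thickness was measured 1, 3 and 6 h after injection, and edema inhibition % was calculated from paw thickness.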

ovine COX-1 = target: T1, ovine COX-1 (Ovis aries, UniProt P05979); assay: In vitro cyclooxygenase; assay type: biochemical
T1 sequence (P05979 25-600): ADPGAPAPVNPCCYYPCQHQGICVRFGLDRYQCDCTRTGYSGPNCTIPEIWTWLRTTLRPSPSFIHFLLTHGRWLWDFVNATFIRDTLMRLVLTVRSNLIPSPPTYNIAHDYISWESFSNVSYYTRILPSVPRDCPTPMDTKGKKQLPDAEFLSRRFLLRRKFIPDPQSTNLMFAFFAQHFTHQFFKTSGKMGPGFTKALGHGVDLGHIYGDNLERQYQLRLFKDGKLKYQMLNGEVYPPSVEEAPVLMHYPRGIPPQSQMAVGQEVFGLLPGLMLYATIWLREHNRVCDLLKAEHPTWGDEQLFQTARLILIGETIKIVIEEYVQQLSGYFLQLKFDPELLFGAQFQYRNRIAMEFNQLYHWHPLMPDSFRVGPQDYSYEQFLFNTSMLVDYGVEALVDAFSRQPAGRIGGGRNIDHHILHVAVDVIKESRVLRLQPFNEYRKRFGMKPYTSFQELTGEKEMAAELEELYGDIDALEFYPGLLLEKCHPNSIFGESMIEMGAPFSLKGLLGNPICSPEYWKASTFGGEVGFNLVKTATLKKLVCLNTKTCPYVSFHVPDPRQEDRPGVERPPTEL

ovine COX-2 = target: T2, ovine COX-2 (Ovis aries, UniProt P79208); assay: In vitro cyclooxygenase; assay type: biochemical; conditions: for Selectivity index (SI): COX-1 IC50/COX-2 IC50
T2 sequence (P79208 17-603): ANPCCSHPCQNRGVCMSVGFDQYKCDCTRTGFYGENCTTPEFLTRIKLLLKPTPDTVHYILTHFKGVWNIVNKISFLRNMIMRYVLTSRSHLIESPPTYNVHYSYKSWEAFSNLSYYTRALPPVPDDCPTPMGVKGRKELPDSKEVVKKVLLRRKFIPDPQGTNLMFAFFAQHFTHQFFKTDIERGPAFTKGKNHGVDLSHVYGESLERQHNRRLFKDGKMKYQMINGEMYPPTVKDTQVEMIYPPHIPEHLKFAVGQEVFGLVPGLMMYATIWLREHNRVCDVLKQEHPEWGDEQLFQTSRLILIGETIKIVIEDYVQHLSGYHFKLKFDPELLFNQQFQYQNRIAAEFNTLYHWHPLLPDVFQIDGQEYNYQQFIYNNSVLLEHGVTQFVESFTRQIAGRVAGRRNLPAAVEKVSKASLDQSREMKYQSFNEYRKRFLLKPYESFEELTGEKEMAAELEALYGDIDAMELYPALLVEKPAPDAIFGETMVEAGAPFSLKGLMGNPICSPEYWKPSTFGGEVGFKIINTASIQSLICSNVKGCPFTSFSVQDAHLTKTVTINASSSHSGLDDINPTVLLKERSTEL

| pIC50 (ovine COX-1) | pIC50 (ovine COX-2) | Selectivity index (SI) (ovine COX-2) | SMILES | Edema inhibition %, 1 h [1] [%] | Edema thickness ± SEM, 1 h [1] [mm] | Edema inhibition %, 3 h [1] [%] | Edema thickness ± SEM, 3 h [1] [mm] | Edema inhibition %, 6 h [1] [%] | Edema thickness ± SEM, 6 h [1] [mm] |
| --- | --- | --- | --- | --- | --- | --- | --- | --- | --- |
| 4.99 | 6.89 | 79 | CS(=O)(=O)c1ccc(-c2nc3cc(Cl)ccc3n2CC(=O)N/N=C/c2ccc(Cl)cc2)cc1 [11f, (E)-N′-(4-Chlorobenzylidene)-2-(5-chloro-2-(4-(methylsulfonyl)phenyl)-1H-benzo[d]imidazol-1-yl) acetohydrazide] | 78 | 0.577 ± 0.020 | 80 | 0.449 ± 0.008 | 90 | 0.191 ± 0.011 |
| 5.06 | 6.89 | 67 | COc1ccc(/C=N/NC(=O)Cn2c(-c3ccc(S(C)(=O)=O)cc3)nc3cc(Cl)ccc32)cc1 [11g, (E)-N′-(4-Methoxybenzylidene)-2-(5-chloro-2-(4-(methylsulfonyl)phenyl)-1H-benzo[d]imidazol-1-yl) acetohydrazide] | 61 | 1.017 ± 0.007 | 65 | 0.785 ± 0.018 | 78 | 0.410 ± 0.018 |
| 5.10 | 6.66 | 36 | CS(=O)(=O)c1ccc(-c2nc3cc(Cl)ccc3n2CC(=O)N/N=C/c2ccc(F)cc2)cc1 [11h, (E)-N′-(4-Fluorobenzylidene)-2-(5-chloro-2-(4-(methylsulfonyl)phenyl)-1H-benzo[d]imidazol-1-yl) acetohydrazide] | 50 | 1.30 ± 0.079 | 52 | 1.063 ± 0.020 | 60 | 0.754 ± 0.026 |
| 4.95 | 6.96 | 102 | Cc1ccc2c(c1)nc(-c1ccc(S(C)(=O)=O)cc1)n2CC(=O)N/N=C/c1ccc(Cl)cc1 [11j, (E)-N′-(4-Chlorobenzylidene)-2-(5-methyl-2-(4-(methylsulfonyl)phenyl)-1H-benzo[d]imidazol-1-yl) acetohydrazide] | 81 | 0.505 ± 0.022 | 91 | 0.194 ± 0.018 | 93 | 0.129 ± 0.008 |

More lines, now with the values behind:

| SMILES | pIC50 (ovine COX-1) | pIC50 (ovine COX-2) | Selectivity index (SI) (ovine COX-2) | Edema inhibition %, 1 h [1] [%] | Edema thickness ± SEM, 1 h [1] [mm] | Edema inhibition %, 3 h [1] [%] | Edema thickness ± SEM, 3 h [1] [mm] | Edema inhibition %, 6 h [1] [%] | Edema thickness ± SEM, 6 h [1] [mm] |
| --- | --- | --- | --- | --- | --- | --- | --- | --- | --- |
| CS(=O)(=O)c1ccc(-c2nc3ccccc3n2CC(=O)N/N=C/c2ccccc2)cc1 [11a, (E)-N′-Benzylidene-2-(2-(4-(methylsulfonyl)phenyl)-1H-benzo[d]imidazol-1-yl) acetohydrazide] | 5.01 | 6.72 | 52 | 60 | 1.048 ± 0.027 | 64 | 0.812 ± 0.037 | 69 | 0.578 ± 0.049 |
| COc1ccc(/C=N/NC(=O)Cn2c(-c3ccc(S(C)(=O)=O)cc3)nc3ccccc32)cc1 [11c, (E)-N′-(4-Methoxybenzylidene)-2-(2-(4-(methylsulfonyl)phenyl)-1H-benzo[d]imidazol-1-yl) acetohydrazide] | 4.95 | 6.96 | 103 | 81 | 0.487 ± 0.019 | 92 | 0.181 ± 0.013 | 93 | 0.130 ± 0.010 |
| CS(=O)(=O)c1ccc(-c2nc3ccccc3n2CC(=O)N/N=C/c2ccc(F)cc2)cc1 [11d, (E)-N′-(4-Fluorobenzylidene)-2-(2-(4-(methylsulfonyl)phenyl)-1H-benzo[d]imidazol-1-yl) acetohydrazide] | 4.99 | 6.92 | 85 | – | – | 81 | 0.427 ± 0.017 | 90 | 0.183 ± 0.014 |
